Screening results from PubChem BioAssay.
TMEM16A inh – blocks the mouse calcium-activated chloride channel TMEM16A; Q8BHY3; HEK293 TMEM16A/YFP iodide influx fluorescence, ionomycin; normalized B-score (activity score, 25-100; higher = stronger inhibition) at 10 µM; 310,000 tested, 1.2% active; AID 588511;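 active means ratio plate-corrected score three or more library SD toward inhibition, starting fluorescence score within five deviations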;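 further: score derived from kinetic fluorescence span divided by baseline fluorescence per well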
Target sequence (Q8BHY3 whole entry, looked up): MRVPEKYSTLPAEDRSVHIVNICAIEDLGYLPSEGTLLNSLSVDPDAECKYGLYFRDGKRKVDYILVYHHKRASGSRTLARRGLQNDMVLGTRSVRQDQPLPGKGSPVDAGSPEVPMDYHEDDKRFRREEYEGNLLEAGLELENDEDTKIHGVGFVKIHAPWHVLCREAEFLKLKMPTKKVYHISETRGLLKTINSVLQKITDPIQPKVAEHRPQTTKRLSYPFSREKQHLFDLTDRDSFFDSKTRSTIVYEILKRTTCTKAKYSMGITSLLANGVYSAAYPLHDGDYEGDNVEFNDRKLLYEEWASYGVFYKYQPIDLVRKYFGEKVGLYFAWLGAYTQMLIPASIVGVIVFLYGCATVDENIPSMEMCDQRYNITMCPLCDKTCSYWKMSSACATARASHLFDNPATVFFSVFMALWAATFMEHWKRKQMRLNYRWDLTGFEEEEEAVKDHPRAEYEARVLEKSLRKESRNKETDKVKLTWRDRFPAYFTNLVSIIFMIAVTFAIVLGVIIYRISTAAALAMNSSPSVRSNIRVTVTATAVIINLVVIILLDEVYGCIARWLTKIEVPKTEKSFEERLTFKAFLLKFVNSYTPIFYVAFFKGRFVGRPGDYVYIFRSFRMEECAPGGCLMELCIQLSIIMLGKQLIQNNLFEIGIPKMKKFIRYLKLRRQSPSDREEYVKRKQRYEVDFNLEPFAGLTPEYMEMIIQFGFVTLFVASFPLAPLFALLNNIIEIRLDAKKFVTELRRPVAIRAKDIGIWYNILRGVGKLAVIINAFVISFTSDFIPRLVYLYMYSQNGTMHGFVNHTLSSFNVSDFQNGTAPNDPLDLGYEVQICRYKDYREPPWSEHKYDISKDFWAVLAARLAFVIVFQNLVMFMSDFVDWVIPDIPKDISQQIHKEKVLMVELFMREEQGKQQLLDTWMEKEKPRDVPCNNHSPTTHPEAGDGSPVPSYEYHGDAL
SR-BI DiI inh – mouse SR-BI HDL lipid transfer inhibition. 320,000 tested, 0.96% active. AID 488896. ldlA[mSR-BI] CHO cells, DiI-HDL uptake fluorescence, 3 h. inhibition, % at 12.5 µM. Q61009;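 active means mean replicate inhibition of at least 70% and a set share of replicates each scoring 70 or more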;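 further: 0% = median of neutral control wells and 100% = median of positive control wells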
SR-BI DiI-HDL act – SR-BI HDL lipid transfer activation | activation, % at 12.5 µM | 320,000 tested, 0.096% active | CHO ldlA[mSR-BI] cells, DiI-HDL uptake fluorescence, 3 h; 100 = double the neutral-control signal;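 active means mean replicate activation of at least 60% and every replicate at or above 60%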;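 further: 0% = median plate neutral-control signal and 100% = twice that signal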
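Material – SR-BI-overexpressing, LDLR-lacking CHO cells · Medium – BSA-supplemented, HEPES-buffered Ham's F12, pH 7.4 · Doses – single concentration · Times – compound with DiI-HDL co-incubation, 3 h at 37 °C · Measured by – bottom-read fluorescence, 550/595 nm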
TMEM16A act – activates or potentiates the mouse TMEM16A chloride channel; HEK293 TMEM16A/YFP-H148Q/I152L, iodide quench fluorescence; active compounds read low; B-score at 10 µM; 340,000 tested, 0.3% active; AID 623877;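 active means fluorescence-ratio B-score plate-corrected deviation score at least 3 library SD below zero, with starting fluorescence score within 5 deviations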;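 further: channel opened by trigger with iodide after compound preincubation; score built on the fluorescence ratio of max minus min over baseline; more negative score means more quench and so TMEM16A activation or potentiation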
DNA FID counter – counter-screen for HCV NS3 helicase inhibitors: DNA intercalator displacement; DNA fluorescent intercalator displacement, fluorescence; inhibition, % at 7.9 µM; 290,000 tested, 0.17% active; AID 1845; in the data active means inhibition above about 37%;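 further: 0% = vehicle and 100% = reference compound; higher means more ethidium bromide displaced from hairpin DNA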
Kir21 block – inhibitors of mouse Kir2.1 inward-rectifier potassium channel; HEK293-Kir2.1, FluxOR thallium flux fluorescence; active compounds read low; B-score at 10 µM; 310,000 tested, 0.85% active; P35561; AID 1672;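 active means fluorescence ratio B-score at or below minus 3 SD of library scores, with starting-brightness B-score within 2 SD, cut at about -4.2 in these data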;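 further: channel flux triggered by added potassium and thallium sulfate stimulus; B-score of peak minus minimum fluorescence over baseline after thallium stimulus; more negative B-score means stronger Kir2.1 block with less thallium influx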
* hit, by the source's call; i = inactive; nt = no result given. Rows were chosen to be rich in hits. Some 3% of all compounds tested hit in one or more screens of this group.

SMILES	TMEM16A inh	SR-BI DiI inh	SR-BI DiI-HDL act	TMEM16A act	DNA FID counter	Kir21 block
O=C(Cc1ccc(Br)cc1)Nc1ccc(S(=O)(=O)Nc2ncccn2)cc1	i	-20	20	i	-15	1.1
CN(C)CCN(Cc1ccco1)C(=O)c1cc2c(Cl)nc3ccccc3c2s1	i	-23	23	i	7	-0.05
CC(c1ccccc1C(O)(c1ccccc1)c1ccccc1)N(C)C (configuration not stated)	i	-22	22	i	16	-6.2*
CCCN1C(C)C(C(=O)OCC)=CN(Cc2ccc(Br)cc2)S1(=O)=O (configuration not stated)	nt	13	-13	i	nt	nt
CN(Cc1ccc(F)cc1)C(=O)c1sccc1-c1ccccc1	i	5	-5	i	-27	-7.8*
COC(=O)Nc1ccc(S(=O)(=O)N2CCC(C)CC2)cc1	i	-17	17	i	-8	-1
Oc1ccccc1C1Nc2cccc3cccc(c23)N1	i	-4	4	i	5	-0.67
Cc1ccc2nc3c(cc(C(=O)NCCN4CCOCC4)c(=N)n3CCCN3CCOCC3)c(=O)n2c1	i	-6	6	i	79*	1.3
COCCn1c(=NC(=O)/C=C/c2cccs2)sc2cc(NC(C)=O)ccc21	i	72*	-72	i	6	-0.84
Cc1ccccc1CSc1nnc(-c2ccco2)n1Cc1ccco1	i	3	-3	i	-30	-8.2*
c1coc(CNc2nc(N3CCCCC3)nc3ccccc23)c1	i	14	-14	nt	8	-4.6*
NC(=S)N/N=C/c1ccc(-c2ccc(Cl)c(Cl)c2)o1	i	86*	-86	i	4	0.73
CC(C)(C)C1CCCCC1NC(=O)c1ccncc1 (configuration not stated)	i	-21	21	i	-2	-0.01
O=C(CSc1nc2nc(-c3cccs3)cc(C(F)(F)F)c2c(=O)[nH]1)Nc1ccc(F)c(F)c1	25*	2	-2	i	-1	1.3
Cc1cc(OCc2cc(C(=O)N3CCC(Oc4cccnc4)CC3)no2)cc(C)c1Cl	100*	14	-14	i	-43	0.12
CC1(c2nnc(-c3ccccc3)o2)CC(c2cccc(Cl)c2)=NO1 (configuration not stated)	i	-13	13	i	nt	-0.77
CN1C(=O)/C(=C/c2cc(N=Nc3ccccc3)ccc2O)SC1=S	100*	2	-2	i	-3	0.54
COC(=O)[C@]1(C)CCC[C@@]2(C)C3CC[C@@]4(C)C[C@]3(CCC21)CC(=O)N4Cc1ccc(OC)cc1 (some centres not stated)	nt	-10	10	i	nt	nt
COC(=O)Cn1c(CN(C)Cc2ccccc2)nc2c1c(=O)n(C)c(=O)n2C	i	-12	12	i	-24	1
O=C(c1ccccc1)c1ccc(OCC(O)CNCc2cccc(Cl)c2)cc1 (configuration not stated)	i	9	-9	i	31	-8.4*
Cc1ccc(S(=O)(=O)N2[C@@H](c3ccccc3F)C(C(=O)O)=CC[C@H]2c2ccc(Cl)c(Cl)c2)cc1	100*	-16	16	i	nt	nt
COc1ccc(CN2CCC(n3nccc3NC(=O)C3CC3)CC2)c(Cl)c1OC	i	-9	9	i	4	2.6
COc1ccc(N(CC(=O)NC2CCS(=O)(=O)C2)S(=O)(=O)c2ccc(Cl)c(Cl)c2)cc1 (configuration not stated)	nt	-23	23	i	nt	nt
Cc1ccc(-c2cc(C(=O)Nc3c(C)n(C)n(-c4ccccc4)c3=O)c3ccccc3n2)cc1	nt	74*	-74	i	nt	nt
C=CCNc1nc(Nc2ccc([N+](=O)[O-])cc2)nc(N2CCCC2)n1	i	76*	-76	i	0	0.18
CC(C)CSC1=NSC2=NC(=O)/C(=C\c3cccs3)C(=N)N12	i	-15	15	i	-6	1.5
O=C(Nc1cccc(Cl)c1N1CCCC1)c1ccc(Br)o1	25*	27	-27	i	1	-2.7
